Laboratory results reported in ChEMBL document CHEMBL3400073, “Design, synthesis and biological evaluation of new hybrid anticonvulsants derived from N-benzyl-2-(2,5-dioxopyrrolidin-1-yl)propanamide and 2-(2,5-dioxopyrrolidin-1-yl)butanamide derivatives” (Bioorg Med Chem, 2015).
Calls of active or inactive are those of the source. No cut-off for these calls is given here.

Experiments:
[1] = test system: Liver microsome; experiment: Drug metabolism in human liver microsomes assessed as metabolite formation treated with 50 uM 2-(2,5-Dioxopyrrolidin-1-yl)-N-(2-fluorobenzyl)propanamide pre-incubated at 37 degC for 5 mins before addition of NADPH regeneration system measured after 120 mins by UPLC-MS/MS method; type: ADME; conditions: 2 h
Summary of the method: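 Pooled human liver microsomes from adult males and females were used at 1 mg/ml in 0.1 M Tris-HCl, pH 7.4. After the 5 min preincubation, the NADPH regeneration system was added and the reaction ran for 120 min. It was quenched with cold methanol and centrifuged, and the supernatant was analysed by UPLC-MS/MS with ESI on a tandem quadrupole.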

[2] = test system: Mus musculus; experiment: Anticonvulsant activity in Albino Swiss CD1 mouse at 100 mg/kg, ip after 0.5 hrs by subcutaneous pentylenetetrazole test; type: functional, organism-based; parameters: dose 100 mg/kg
Summary of the method: (§1)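 Male CD-1 mice, 16–26 g, in groups of 4, each mouse used once, were given 100 mg/kg ip (0.1 mL/10 g, methylcellulose vehicle). MES used 25 mA, 500 V, 50 Hz delivered by ear electrodes for 0.2 s, and absence of hindlimb tonic extension counted as protection. In scPTZ, mice without clonic convulsions over 30 min of observation counted as protected. Both tests were run 0.5 h or 2 h after dosing.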

[3] = test system: Mus musculus; experiment: Neurological toxicity in Albino Swiss CD1 mouse at 100 mg/kg, ip after 0.5 hrs by rotarod test; type: organism-based; parameters: dose 100 mg/kg, route intraperitoneal; conditions: in vivo
Summary of the method: (§2)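 Mice were trained on a 2 cm rod for 3 min, with unlimited trials, at least 24 h before testing. Each was then dosed ip at 100 mg/kg and tested at 10 rpm 0.5 h or 2 h later, in groups of 4. Failure to stay on the rod for at least 1 min indicated neurotoxicity.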

[4] = test system: Mus musculus; experiment: Anticonvulsant activity in intraperitoneally dosed Albino Swiss CD1 mouse by maximal electroshock test; type: functional; conditions: Albino Swiss CD1, ip
Summary of the method: (§3)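 Male CD-1 mice were dosed ip (0.1 mL/10 g, methylcellulose vehicle), at least four dose groups of 6 mice each. Protection in MES meant no hindlimb tonic extension after a 25 mA, 50 Hz, 0.2 s ear-electrode shock. Protection in scPTZ meant no clonus over 30 min.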

[5] = test system: Mus musculus; experiment: Anticonvulsant activity in intraperitoneally dosed Albino Swiss CD1 mouse assessed as time to peak effect after 2 hrs by subcutaneous pentylenetetrazole test; type: functional
[6] = test system: Mus musculus; experiment: Anticonvulsant activity in intraperitoneally dosed Albino Swiss CD1 mouse assessed as time to peak effect by maximal electroshock test; type: functional
[7] = test system: Mus musculus; experiment: Anticonvulsant activity in intraperitoneally dosed Albino Swiss CD1 mouse after 2 hrs by maximal electroshock test; type: functional; summary of the method: as §3
[8] = test system: Mus musculus; experiment: Neurological toxicity in Albino Swiss CD1 mouse at 100 mg/kg, ip after 2 hrs by rotarod test; type: organism-based; parameters: dose 100 mg/kg, route intraperitoneal; conditions: in vivo; summary of the method: as §2
[9] = test system: Mus musculus; experiment: Anticonvulsant activity in Albino Swiss CD1 mouse at 100 mg/kg, ip after 2 hrs by subcutaneous pentylenetetrazole test; type: functional, organism-based; parameters: dose 100 mg/kg; summary of the method: as §1
[10] = test system: Mus musculus; experiment: Anticonvulsant activity in Albino Swiss CD1 mouse at 100 mg/kg, ip after 0.5 hrs by maximal electroshock test; type: functional, organism-based; parameters: dose 100 mg/kg; summary of the method: as §1
[11] = test system: Mus musculus; experiment: Anticonvulsant activity in Albino Swiss CD1 mouse at 100 mg/kg, ip after 2 hrs by maximal electroshock test; type: functional, organism-based; parameters: dose 100 mg/kg; summary of the method: as §1
[12] = test system: Mus musculus; experiment: Anticonvulsant activity in intraperitoneally dosed Albino Swiss CD1 mouse after 0.5 hrs by subcutaneous pentylenetetrazole test; type: functional; summary of the method: as §3
[13] = organism: Mus musculus; experiment: Protective index, ratio of neurotoxic TD50 in Albino Swiss CD1 mouse by rotarod test to anticonvulsant ED50 in Albino Swiss CD1 mouse by maximal electroshock test
Summary of the method: (§4)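 The protective index is the rotarod TD50 divided by the MES or scPTZ ED50. Each value came from ip dosing in male CD-1 mice with probit analysis, and the reference drugs were tested under the same conditions.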

[14] = test system: Mus musculus; experiment: Anticonvulsant activity in intraperitoneally dosed Albino Swiss CD1 mouse after 0.5 hrs by maximal electroshock test; type: functional; summary of the method: as §3
[15] = test system: Mus musculus; experiment: Protective index, ratio of neurotoxic TD50 in Albino Swiss CD1 mouse by rotarod test to anticonvulsant ED50 in Albino Swiss CD1 mouse by subcutaneous pentylenetetrazole test; summary of the method: as §4
[16] = test system: Mus musculus; experiment: Anticonvulsant activity in intraperitoneally dosed Albino Swiss CD1 mouse after 2 hrs by subcutaneous pentylenetetrazole test; type: functional; summary of the method: as §3
[17] = Neurological toxicity in intraperitoneally dosed Albino Swiss CD1 mouse by rotarod test; type: organism-based; conditions: in vivo, ip
Summary of the method: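 Mice trained on the rotarod were given various ip doses, four groups in all, and tested at 10 rpm. Failure to stay on the rod for at least 1 min indicated neurotoxicity.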

[18] = test system: Mus musculus; experiment: Anticonvulsant activity in intraperitoneally dosed Albino Swiss CD1 mouse by subcutaneous pentylenetetrazole test; type: functional; summary of the method: as §3
[19] = test system: HEK293; experiment: Antiproliferative activity against HEK293 cells at 0.01 to 250 uM after 48 hrs by formazan based EZ4U assay; type: cell-based; conditions: human, hek293, 48 h
Summary of the method: (§5)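 HEK-293 cells (1.5 × 10^4/well) and IMR-32 cells (2 × 10^4/well) were grown in DMEM with 10% FBS for 24 h to 60% confluence. Compound was diluted from a 25 mM DMSO stock to 0.01–250 µM final, with DMSO at or below 1%, and incubated 48 h at 37 °C in 5% CO2. EZ4U reagent was added for 5 h, then absorbance was read at 492 nm.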

[20] = Cytotoxic activity against human IMR32 cells at 0.01 to 250 uM after 48 hrs by formazan based EZ4U assay; type: cell-based; conditions: imr-32, 48 h; summary of the method: as §5
[21] = test system: Mus musculus; experiment: Ratio of protective index for […] acid to protective index for compound in intraperitoneally dosed Albino Swiss CD1 mouse
[22] = test system: Mus musculus; experiment: Potency index, ratio of ED50 for […] acid to ED50 for compound in intraperitoneally dosed Albino Swiss CD1 mouse by subcutaneous pentylenetetrazole test; type: functional

| SMILES | Activity [3] | ED50 [4] | Time [5] | Time [6] | Activity [8] | Activity [9] | Activity [10] | Activity [11] | MED50 [12] | Ratio TD50/ED50 [13] | MED50 [14] | Ratio TD50/ED50 [15] | MED50 [16] | TD50 [17] | ED50 [18] | other results |
| --- | --- | --- | --- | --- | --- | --- | --- | --- | --- | --- | --- | --- | --- | --- | --- | --- |
| O=C(NCc1ccccc1F)C(CO)N1C(=O)CCC1=O (stereo not given) | – | – | – | – | – | – | – | – | – | – | – | – | – | – | – | Drug metabolism [1]: metabolite_detected |
| CC1CC(=O)N(C(C)C(=O)NCc2ccc(C(F)(F)F)cc2)C1=O (racemic) | Non-toxic | > 150 mg/kg | 2 h | 2 h | Non-toxic | inactive | inactive | – | – | – | – | – | – | – | – | Activity [2]: inactive; MED50 [7]: 100 mg/kg |
| CCC(C(=O)NCc1ccccc1Cl)N1C(=O)CCC1=O (racemic) | Non-toxic | 113 mg/kg | 0.5 h | 0.5 h | Non-toxic | – | – | inactive | 100 mg/kg | 3.7 | 100 mg/kg | 5.47 | 100 mg/kg | 418 mg/kg | 76.4 mg/kg | – |
| CC(C(=O)NCc1ccccc1F)N1C(=O)CCC1=O (racemic) | Non-toxic | – | 0.5 h | 0.5 h | Non-toxic | inactive | – | inactive | 100 mg/kg | – | 100 mg/kg | – | – | – | – | Activity [19]: Non-toxic; Activity [20]: Non-toxic |
| CC(C(=O)NCc1ccc(C(F)(F)F)cc1)N1C(=O)CCC1=O (racemic) | Non-toxic | 80 mg/kg | 2 h | 0.5 h | Non-toxic | – | – | inactive | – | 1.78 | 100 mg/kg | 2.62 | 100 mg/kg | 143 mg/kg | 54.5 mg/kg | Activity [2]: inactive |
| CCC(C(=O)NCc1ccccc1F)N1C(=O)CCC1=O (racemic) | Non-toxic | – | 0.5 h | 0.5 h | Non-toxic | – | inactive | inactive | 100 mg/kg | – | – | 5.27 | 100 mg/kg | 346 mg/kg | 65.7 mg/kg | – |
| CCC(C(=O)NCc1ccccc1C(F)(F)F)N1C(=O)CCC1=O (racemic) | Non-toxic | > 150 mg/kg | 0.5 h | 0.5 h | Non-toxic | – | inactive | inactive | – | – | – | – | 100 mg/kg | – | – | Activity [2]: inactive |
| CCC(C(=O)NCc1cccc(C(F)(F)F)c1)N1C(=O)CCC1=O (racemic) | Non-toxic | – | 0.5 h | 0.5 h | Non-toxic | inactive | inactive | inactive | 100 mg/kg | – | – | 2.12 | – | 163 mg/kg | 77.4 mg/kg | – |
| CCC(C(=O)NCc1ccccc1)N1C(=O)CCC1=O (racemic) | Non-toxic | 73.3 mg/kg | 0.5 h | 0.5 h | Non-toxic | inactive | – | inactive | 100 mg/kg | 4.26 | 100 mg/kg | 3.46 | – | 312 mg/kg | 90.3 mg/kg | – |
| CC1CC(=O)N(C(C)C(=O)NCc2ccccc2)C1=O (racemic) | Non-toxic | 106 mg/kg | 0.5 h | 0.5 h | Non-toxic | inactive | – | inactive | 100 mg/kg | 3.34 | 100 mg/kg | 4.54 | – | 355 mg/kg | 78.3 mg/kg | – |
| CCC(C(=O)NCc1cccc(F)c1)N1C(=O)CCC1=O (racemic) | Non-toxic | – | 0.5 h | 0.5 h | Non-toxic | inactive | inactive | inactive | 100 mg/kg | – | – | 6.89 | – | 327 mg/kg | 47.4 mg/kg | Ratio [21]: 3.05; Ratio ED50 [22]: 2.96 |
| CCC(C(=O)NCc1ccc(Cl)cc1)N1C(=O)CCC1=O (racemic) | Non-toxic | 95.3 mg/kg | 0.5 h | 0.5 h | Non-toxic | – | – | inactive | 100 mg/kg | 1.83 | 100 mg/kg | 3.43 | 100 mg/kg | 174 mg/kg | 50.8 mg/kg | – |
| CCC(C(=O)NCc1ccc(F)cc1)N1C(=O)CCC1=O (racemic) | Non-toxic | – | 0.5 h | 0.5 h | Non-toxic | inactive | inactive | inactive | 100 mg/kg | – | – | 3.22 | – | 268 mg/kg | 83.4 mg/kg | – |
